In PubChem BioAssay AID504525 (Broad Institute, 2011):
Calls of active or inactive are those of the source.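 Rule for the calls: active = fitted dose curve showing toxicity with half-maximal concentration at most ten times the top tested dose; inconclusive = flat curve with 30 to 70% toxicity, or poor fit; inactive = the rest.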

Assay: mammalian cell viability loss with fluconazole – NIH-3T3, powder samples, set 7, cytotoxicity control for antifungal drug resistance project, dose response (AID 504525)
Settings: NIH-3T3 viability with fluconazole, Alamar Blue, 48 h; series mostly up to 26 µM
Summary of the method: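 Assay system: NIH 3T3 fibroblast cells, Alamar Blue viability. Amount: 6,000 cells per well. Buffer or medium: Optimem growth medium with 2.5% fetal bovine serum. Probe or stimulus: fluconazole co-treatment at 8 µg/mL final. Compound: dose series up to 26 µM. Times: 48 h compound exposure at 37 °C. Measured by: Alamar Blue fluorescence, Ex 544/Em 590 nm.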

| Compound | outcome |
| --- | --- |
| CN1CCN(C(=O)Cn2c3ccccc3c3nc4n(c(=O)c32)CCS4)CC1 | inactive |
| COC(=O)Cn1nc(-c2cnco2)c2ccccc21 | inactive |
| COC(=O)Cn1nc(-c2cccnc2)c2ccccc21 | inactive |
| CC1(O)CN(C(=O)Cn2c3ccccc3c3nc4n(c(=O)c32)CCS4)C1 | inactive |
| O=C(Cn1c2ccccc2c2nc3n(c(=O)c21)CCS3)N1CCC(F)(F)CC1 | inactive |
| O=C(Cn1c2ccccc2c2nc3n(c(=O)c21)CCS3)N1CCC(F)(F)C1 | inactive |
| O=C(Cn1c2ccccc2c2nc3n(c(=O)c21)CCS3)N1CC=CC1 | inactive |
| O=C(Cn1c2ccc(F)cc2c2nc3n(c(=O)c21)CCS3)N1CCC(F)(F)C1 | inactive |
| COC(=O)n1nc(-c2ccccc2)c2ccccc21 | inactive |
| COC(=O)Cn1nc(-c2cccc(C)c2)c2ccccc21 | inactive |
| COC(=O)Cn1c2ccc(F)cc2c2nc3n(c(=O)c21)CCS3 | inactive |
| COC(=O)Cn1nc(-c2ccccc2)c2cccnc21 | inactive |
| COC(=O)Cn1nc(C2CCCCC2)c2ccccc21 | inactive |
| c1ccc(-c2nn(Cc3nnco3)c3ccccc23)cc1 | inactive |
| COC(=O)Cn1nc(C(C)(C)C)c2ccccc21 | inactive |
| O=C(Cn1c2ccc(F)cc2c2nc3n(c(=O)c21)CCS3)N1CC=CC1 | inactive |
| CC1CCN(CCn2c3ccccc3c3nc4n(c(=O)c32)CCS4)CC1 | inactive |
| O=C(O)Cn1c2ccccc2c2nc3n(c(=O)c21)CCS3 | inactive |
| CCc1nn(CC(=O)OC)c2ccccc12 | inactive |
| O=C(O)Cn1c2ccc(F)cc2c2nc3n(c(=O)c21)CCS3 | inactive |
